Screening results as filed in PubChem.
MBD2 DNA inh = inhibitors of MBD2 binding to methylated DNA, primary screen, biochemical, TR-FRET, DNA-binding domain, human; Methyl-CpG-binding domain protein 2 (Homo sapiens), Q9UBB5; MBD2 binding to methylated oligonucleotide; inhibition, % at 4.4 µM; hit rate 0.31% among 370,000; AID 686964, 2013; in the data active means inhibition above about 13%
Target sequence (Q9UBB5 whole entry, looked up, the tested form may be a part): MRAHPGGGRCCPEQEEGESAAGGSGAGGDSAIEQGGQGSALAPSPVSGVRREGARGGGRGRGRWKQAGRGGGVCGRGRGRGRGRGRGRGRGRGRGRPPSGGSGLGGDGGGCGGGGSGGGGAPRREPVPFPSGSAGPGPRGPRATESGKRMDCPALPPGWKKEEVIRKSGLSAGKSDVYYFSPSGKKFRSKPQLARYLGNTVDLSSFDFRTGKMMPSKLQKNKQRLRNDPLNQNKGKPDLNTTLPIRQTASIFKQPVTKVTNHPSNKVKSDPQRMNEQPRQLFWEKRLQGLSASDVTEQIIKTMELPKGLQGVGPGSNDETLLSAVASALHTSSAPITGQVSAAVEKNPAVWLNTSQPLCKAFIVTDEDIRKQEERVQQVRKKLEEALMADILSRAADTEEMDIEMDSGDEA
Arr AP2 block = inhibitors of beta-arrestin/AP2 binding, primary screen, biochemical, GPCR trafficking, flow cytometry; beta-arrestin 1 C-terminal peptide binding to AP2 beta2-adaptin appendage (human); FITC-arrestin peptide / GST-AP2 beads; AP2 beta2 appendage carries R879A mutation; inhibition, % at 10 µM; hit rate 0.31% among 340,000; AID 504490, 2011;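 active means inhibition above a set limit, near 3 SD of compounds lacking own fluorescence, cut at about 54% in these data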
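System: GST-AP2 R879A glutathione beads; medium: PBS, Tween 20 0.05%, BSA 0.1%; reagent: fluorescein-tagged arrestin peptide at 50 nM final; schedule: pre-incubation 12 min, peptide binding 1 h, room temperature; detection: flow cytometry, FL1 (488/535 nm); read-out: inhibition as reduced fluorescein signal on beads, percent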
Beta2AR agonist = beta2AR agonists driving receptor internalization, primary screen, cell-based, FAP fluorogen, flow cytometry. hit rate 0.43% among 340,000. AID 504454, 2011. Am2.2-beta2AR cells. Beta-2 adrenergic receptor (Homo sapiens), P07550. response, % (concentration not given with the values);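 active means response above a set limit, near 3 SD of response in nonfluorescent compounds, cut at about 42% in these data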
ABHD5 PLIN5 PPI = ABHD5-PLIN5 interaction inhibitors, primary screen, cell lysate, split luciferase complementation, luminescence; Split G. princeps luciferase complementation, 4 h; inhibition, % at 4 µM; hit rate 0.78% among 360,000;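 active means inhibition above the mean inhibition across every tested compound plus 3 SD, cut at about 22% in these data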
Rin1-Abl PPI inh = inhibitors of Rin1-Abl protein binding, primary screen, biochemical, TR-FRET; inhibition, % at 7.35 µM; Tyrosine-protein kinase ABL1 (Homo sapiens) + Ras and Rab interactor 1 (Homo sapiens), …; hit rate 0.4% among 360,000; in the data active means inhibition above about 5%, passing the limit was not always enough
UHRF1 binding = UHRF1 methylated DNA binding inhibitors, primary screen, counter-screen for MBD2 inhibitor project, biochemical, TR-FRET, human UHRF1, single concentration; E3 ubiquitin-protein ligase UHRF1 (Homo sapiens), Q96T88; UHRF1 binding to methylated oligo; inhibition, % at 4.4 µM; hit rate 0.75% among 370,000; AID 687016, 2013; in the data active means inhibition above about 21%;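 further: UHRF1 SRA domain binding a hemimethylated CpG hairpin DNA probe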
B2AR ag CP1 = beta2AR agonists via receptor internalization, confirmation, cell-based, FAP fluorogen, flow cytometry, single point, cherry pick 1; shares compounds with Beta2AR agonist; Am2.2-beta2AR cells, FAP surface receptor; hits give low values; percent response (surface receptor), % at 10 µM; hit rate 25% among 1,100;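 active means surface receptor percent response at or below 58%, roughly 3 SD from nonfluorescent compounds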
B2AR FAP counter = counter-screen for beta-2AR agonists: fluorescence in Am2.2 cells; FAP fluorogen flow cytometry, fluorescence counterscreen; hits give low values; AID 588765; calls only at 10 µM; shares compounds with Beta2AR agonist; 1,100 tested, under 10 active;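 active means percent response below a set limit in fluorescence channel 1 and below 50% in channel 8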
Rin1 Abl conf = Rin1-Abl binding inhibitor retest, confirmation, biochemical, TR-FRET | shares compounds with Rin1-Abl PPI inh | purified proteins | inhibition, % at 7.35 µM | hit rate 49% among 1,300 | AID 602124, 2011
GFP quench = GFP fluorescence inhibitors and quenchers, artefact control for Rin1-Abl interaction inhibitor project, biochemical; shares compounds with Rin1-Abl PPI inh; inhibitors/quenchers counterscreen; inhibition, % at 6.75 µM; hit rate 8.5% among 1,300; AID 602125, 2011;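 further: ABL1-eGFP fusion protein alone without its partner RIN1-SBP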
GFP quench DR = GFP fluorescence inhibitors and quenchers, dose response, artefact control for Rin1-Abl interaction inhibitor project, biochemical. IC50, µM. shares compounds with Rin1-Abl PPI inh. 230 tested, under 10 active. GFP fluorescence interference/quenching counterscreen; call rule not given here;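 further: ABL1-eGFP fusion protein alone without its RIN1 binding partner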
ABHD5 PLIN5 conf = ABHD5-PLIN5 interaction inhibitors, confirmation, biochemical, luminescence; shares compounds with ABHD5 PLIN5 PPI; inhibition, % at 4 µM; hit rate 67% among 2,200; in the data active means inhibition above about 23%
HNF4 counter = HNF4 dimerization inhibitors, counter-screen for ABHD5-PLIN5 interaction inhibitor project, biochemical, split-luciferase complementation, luminescence | hit rate 77% among 2,200 | AID 651674, 2012 | inhibition, % at 4 µM | shares compounds with ABHD5 PLIN5 PPI;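 active means mean inhibition across replicate wells exceeding the computed hit threshold, cut at about 13% in these data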;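 further: light from luciferase halves that rejoin when HNF4 fusion proteins dimerize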
UHRF1 ctr MBD2 = UHRF1 methylated DNA binding inhibitors, counter-screen for MBD2 inhibitor project, biochemical, TR-FRET, human UHRF1; hit rate 25% among 1,000; shares compounds with MBD2 DNA inh; inhibition, % at 4.4 µM; AID 720530, 2013; UHRF1 binding to methylated oligonucleotide; in the data active means inhibition above about 21%;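 further: UHRF1 SRA domain binding a labeled hemimethylated CpG hairpin DNA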
MBD2 DBD conf = inhibitors of MBD2 binding to methylated DNA, confirmation, biochemical, TR-FRET, DNA-binding domain, human. shares compounds with MBD2 DNA inh. TR-FRET MBD2-DBD binding to methylated oligonucleotide. inhibition, % at 4.4 µM. hit rate 26% among 1,000; in the data active means inhibition above about 14%
Hits are given with their value; n = inactive; x = no result given. A selection: hits, their analogues and other compounds. The true share with any hit is near 2.5%. Unless noted, no stated cut-off is given here; in the data, active means inhibition above about 6.5%; inactive means the rest.

SMILES	MBD2 DNA inh	Arr AP2 block	Beta2AR agonist	ABHD5 PLIN5 PPI	Rin1-Abl PPI inh	UHRF1 binding	B2AR ag CP1	B2AR FAP counter	ABHD5 PLIN5 conf	HNF4 counter	others
O=C(Nc1ccc(Nc2ccncc2)cc1)c1ccc(Nc2ccnc3ccc([N+](=O)[O-])cc23)cc1	15.7	n	69.3	n	n	32.1	n	n	x	x	UHRF1 ctr MBD2=38.2;MBD2 DBD conf=33.6
CSc1nc(Sc2ccccc2)c2ccccc2n1	n	n	n	n	n	n	x	x	x	x
O=C(C[n+]1cccc(NC(=O)c2ccccc2)c1)c1ccc(NC(=O)c2ccccc2)cc1	n	n	72.2	23.8	n	n	47.1	n	n	n
CCCc1ccc(OCc2nc(-c3ccc(NC(=O)c4ccco4)cc3)no2)cc1	n	n	n	n	n	n	42	n	x	x
OCCN1CCN(CC(O)COc2ccc(C34CC5CC(CC(C5)C3)C4)cc2)CC1 (centres undefined)	n	n	60.6	36.0	n	n	n	n	n	n
O=C(CCc1ccncc1)N1CCCC(Nc2ccc(F)cc2)C1 (centres undefined)	n	n	n	n	n	n	x	x	x	x
CC1=C(C#N)C(c2cn(-c3ccccc3)nc2-c2cccs2)C(C#N)=C(C)N1	n	n	108	n	n	n	13	n	x	x
CCCc1ccc(OCc2nc(-c3ccc(NC(=O)c4cccs4)cc3)no2)cc1	n	n	n	n	n	n	n	n	x	x
CCCC(=O)N(C1CC(C)C(C#N)(C#N)C1(C#N)C#N)N(C)C (centres undefined)	n	n	42.5	35.7	n	n	33.6	n	58.9	101.0
Oc1c(CN2CCOCC2)cc(COCc2ccccc2)c2cccnc12	n	n	n	n	10.8	n	n	n	x	x	Rin1 Abl conf=n;GFP quench=n
Cc1cccc(Nc2nnc(-c3ccc(C(=O)N4C[C@H]5C[C@H](C4)c4cccc(=O)n4C5)cc3)c3ccccc23)c1	n	n	85	n	n	n	16	n	x	x
CN(C(=O)c1ccc(NC(=O)Cc2cccc(NC(=O)C3CCN(C(=O)C4CCCCC4)CC3)c2)cc1)C1CC1	n	n	n	n	13.7	n	n	n	x	x	Rin1 Abl conf=25.6;GFP quench=n;GFP quench DR=n
CC[n+]1c(/C=C/c2ccc(OC)c(OC)c2)ccc2ccccc21	n	n	n	n	n	n	x	x	x	x
Cc1ccc2nc(N(CCCN(C)C)C(=O)c3ccc(Br)s3)sc2c1	n	n	54.1	30.0	n	n	n	n	n	n
CN(C)C(CNC(=O)c1ccc(NC(=O)CC#N)cc1)c1ccccc1 (centres undefined)	n	n	47.5	n	10.1	n	n	n	x	x	Rin1 Abl conf=6.7;GFP quench=n
O=C(CNC(=O)N1CC(=O)Nc2ccccc21)Nc1ccccc1F	n	n	42	n	n	n	n	n	x	x
CCOC(=O)c1ccc(N=c2sc(C(=O)OC)cc(=O)n2-c2ccc(C(=O)OCC)cc2)cc1	n	n	48.1	33.6	n	n	49.7	n	91.6	87.7
COc1cccc(NC(=S)/C(=C(\[O-])c2ccc(OC(F)F)cc2)[n+]2ccccc2)c1	n	n	n	n	n	n	x	x	x	x
CCOc1cc(/C=C2\CN(C)C/C(=C\c3ccc(O)c(OCC)c3)C2=O)ccc1O	n	n	46.0	77.5	n	n	n	n	96.9	88.2
CCCCCCCCCCOC(=O)Cn1c(COc2ccccc2C)[n+](C)c2ccccc21	x	n	68.3	24.2	n	x	n	n	n	n
COc1cccc(/C=N\N2CCN(c3ccc(C)cc3)CC2)c1O	n	x	x	x	x	n	x	x	x	x
CCOc1ccc(NC(=S)NC(=O)/C=C/c2ccco2)cc1	n	n	n	n	n	n	x	x	x	x
CC(C)C(=O)Nc1cccc(NC(=S)NC(=O)c2ccccc2Cl)c1	n	n	n	n	n	n	x	x	x	x
O=Cc1ccc(-n2cccn2)cc1	n	n	n	n	n	n	x	x	x	x
COc1cc2[nH]c(=O)n(CCC(=O)N3CCc4ccccc4C3)c(=O)c2cc1OC	n	n	n	n	n	n	x	x	x	x
COc1ccc(CNCCC(c2ccccc2)c2ccc3c(c2)OCO3)cc1 (centres undefined)	n	n	n	n	n	n	n	n	x	x
Cn1nnnc1Sc1ncnc2scc(-c3cc4ccccc4o3)c12	n	n	53.3	29.1	n	n	57.0	n	70.9	77.3
COC(=O)[C@]12C[C@H](CC(=O)NCCCCc3ccccc3)C(=O)N(CCc3ccc(OC)c(OC)c3)C1=C[C@H](C(C)(C)C)O[C@@H]2C	n	x	x	x	x	n	x	x	x	x
